From ChEMBL document CHEMBL1138921, “Discovery of 3,5-bis(trifluoromethyl)benzyl L-arylglycinamide based potent CCR2 antagonists” (Bioorg Med Chem Lett, 2006)

Tests used:
Monocyte [1] = test: Inhibition of MCP1-induced chemotaxis of human monocytes at 10 uM; assay type: functional
Summary of the method: (§1)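 Human monocytes loaded with Calcein-AM in Hanks' buffer with 0.01% BSA, 37 °C, 30 min, then washed and resuspended in phenol red-free RPMI 1640 with 0.01% BSA. Migration toward MCP-1 measured in disposable 96-well chemotaxis plates (5.7 mm diameter wells), 1.5 × 10⁵ cells/well.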

[2] = biological target: T1, C-C chemokine receptor type 2 (Homo sapiens, UniProt P41597); test: Displacement of [125I]MCP1 from human CCR2 expressed in CHO cells; assay type: cell-based
Summary of the method: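 Competition binding: CHO cells stably expressing human CCR2b (5 × 10⁴) incubated with ¹²⁵I-hMCP-1 (20–50 pM) plus varied unlabeled competitor, 60 min, room temperature, in 50 mM HEPES, 5 mM MgCl₂, 1 mM CaCl₂, pH 7.4. Ended by filtration through polyethyleneimine-soaked GF/B filters, washed with 25 mM HEPES pH 7.5/500 mM NaCl. Values given as IC₅₀ or % inhibition at 1 µM.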

[3] = Oral bioavailability in rat; assay type: ADME, organism-based; details: in vivo
[4] = biological target: T2, Neuromedin-K receptor (Homo sapiens) (UniProt P29371); test: (§2) Binding affinity to human NK3 receptor
T2 sequence (whole entry): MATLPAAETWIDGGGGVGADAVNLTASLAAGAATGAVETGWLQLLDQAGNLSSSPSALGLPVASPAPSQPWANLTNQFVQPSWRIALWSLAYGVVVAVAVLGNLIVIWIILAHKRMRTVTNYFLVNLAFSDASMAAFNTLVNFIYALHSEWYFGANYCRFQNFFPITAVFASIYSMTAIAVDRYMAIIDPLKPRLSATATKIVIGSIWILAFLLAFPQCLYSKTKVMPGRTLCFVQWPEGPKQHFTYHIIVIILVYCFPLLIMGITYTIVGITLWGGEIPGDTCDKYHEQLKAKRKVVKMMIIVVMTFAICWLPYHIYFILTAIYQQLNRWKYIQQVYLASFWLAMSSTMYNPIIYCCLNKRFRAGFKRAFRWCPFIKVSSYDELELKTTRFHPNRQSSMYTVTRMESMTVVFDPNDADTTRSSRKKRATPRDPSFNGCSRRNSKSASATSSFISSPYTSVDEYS

Neuromedin-K receptor = biological target: T3, Neuromedin-K receptor (Homo sapiens, UniProt P29371); test: as §2
T3 sequence (P29371 whole entry): T2 sequence (whole entry)

Substance-P receptor = Substance-P receptor (Homo sapiens, UniProt P25103); test: Binding affinity to human NK1 receptor
[5] = Clearance in rat; assay type: ADME, organism-based; details: in vivo
[6] = Half life in rat; assay type: ADME, organism-based; details: in vivo
[7] = Portal level in rat at 3 mg/kg, po after 1 hr; assay type: ADME, organism-based; parameters: dose 3 mg/kg, route oral; details: portal vein (blood or plasma not stated), read-out: Activity
Summary of the method: (§3)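 Rats dosed orally at 3 mg/kg; drug levels in portal and systemic blood sampled at several time points to assess first-pass metabolism.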

Monocyte [8] = test: Inhibition of MCP1-induced chemotaxis of human monocytes; assay type: functional, cell-based; summary of the method: as §1
[9] = biological target: T4, Substance-K receptor (Homo sapiens) (UniProt P21452); test: (§4) Binding affinity to human NK2 receptor
T4 sequence (whole entry): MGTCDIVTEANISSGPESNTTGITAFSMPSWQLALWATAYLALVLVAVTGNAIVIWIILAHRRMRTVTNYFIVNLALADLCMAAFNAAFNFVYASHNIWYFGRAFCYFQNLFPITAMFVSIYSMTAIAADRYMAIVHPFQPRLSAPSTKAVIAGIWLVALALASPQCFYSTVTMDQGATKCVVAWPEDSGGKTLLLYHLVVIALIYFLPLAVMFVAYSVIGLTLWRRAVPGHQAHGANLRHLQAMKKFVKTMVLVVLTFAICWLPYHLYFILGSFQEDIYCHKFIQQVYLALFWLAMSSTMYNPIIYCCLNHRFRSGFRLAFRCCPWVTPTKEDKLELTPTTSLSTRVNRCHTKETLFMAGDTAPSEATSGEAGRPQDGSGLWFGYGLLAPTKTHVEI

Substance-K receptor = biological target: T5, Substance-K receptor (Homo sapiens, UniProt P21452); test: as §4
T5 sequence (P21452 whole entry): T4 sequence (whole entry)

[10] = biological target: T1, C-C chemokine receptor type 2; test: Binding affinity to CCR2 in human monocytes; assay type: cell-based
Summary of the method: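 Competition binding on human monocytes (2 × 10⁵ cells) incubated with ¹²⁵I-hMCP-1 (20–50 pM; 2200 Ci/mmol) and a range of unlabeled competitor concentrations. Buffer: 50 mM HEPES, 5 mM MgCl₂, 1 mM CaCl₂, pH 7.4, for 60 min at room temperature. Stopped by filtration through PEI-presoaked GF/B filters, washed with 25 mM HEPES pH 7.5 / 500 mM NaCl. Reported as IC50.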

[11] = biological target: T1, C-C chemokine receptor type 2; test: Antagonist activity against CCR2 assessed as inhibition of MCP1-induced calcium flux in human monocytes; assay type: functional, cell-based
[12] = biological target: T6, C-C chemokine receptor type 1 (Homo sapiens, UniProt P32246); test: (§5) Binding affinity to CCR1
T6 sequence (P32246 whole entry): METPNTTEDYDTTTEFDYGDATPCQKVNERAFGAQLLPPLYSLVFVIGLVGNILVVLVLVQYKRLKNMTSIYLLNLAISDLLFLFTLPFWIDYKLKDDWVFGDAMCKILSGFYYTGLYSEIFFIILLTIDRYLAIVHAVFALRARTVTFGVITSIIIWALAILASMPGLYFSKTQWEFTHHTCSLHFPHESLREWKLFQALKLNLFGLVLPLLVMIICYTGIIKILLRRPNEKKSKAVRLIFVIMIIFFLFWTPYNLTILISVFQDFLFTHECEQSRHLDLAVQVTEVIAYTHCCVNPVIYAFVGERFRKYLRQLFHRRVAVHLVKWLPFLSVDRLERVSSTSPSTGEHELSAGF

[13] = biological target: T7, C-C chemokine receptor type 1 (Homo sapiens) (UniProt P32246); test: as §5
T7 sequence (whole entry): T6 sequence (P32246 whole entry)

[14] = biological target: C-C chemokine receptor type 8 (Homo sapiens, UniProt P51685); test: Binding affinity to CCR8
[15] = biological target: T8, C-C chemokine receptor type 3 (Homo sapiens) (UniProt P51677); test: (§6) Binding affinity to CCR3
T8 sequence (whole entry): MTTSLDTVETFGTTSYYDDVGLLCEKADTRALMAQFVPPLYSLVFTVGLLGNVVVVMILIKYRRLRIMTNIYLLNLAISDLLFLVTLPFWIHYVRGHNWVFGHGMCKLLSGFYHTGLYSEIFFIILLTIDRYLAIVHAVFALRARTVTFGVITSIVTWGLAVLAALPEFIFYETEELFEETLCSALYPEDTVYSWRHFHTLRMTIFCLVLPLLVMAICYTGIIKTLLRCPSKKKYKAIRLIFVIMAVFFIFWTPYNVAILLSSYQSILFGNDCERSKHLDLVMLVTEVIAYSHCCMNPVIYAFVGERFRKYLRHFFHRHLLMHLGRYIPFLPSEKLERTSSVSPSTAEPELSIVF

[16] = biological target: T9, C-C chemokine receptor type 3 (Homo sapiens, UniProt P51677); test: as §6
T9 sequence (P51677 whole entry): T8 sequence (whole entry)

[17] = biological target: T10, C-C chemokine receptor type 4 (Homo sapiens, UniProt P51679); test: (§7) Binding affinity to CCR4
T10 sequence (P51679 whole entry): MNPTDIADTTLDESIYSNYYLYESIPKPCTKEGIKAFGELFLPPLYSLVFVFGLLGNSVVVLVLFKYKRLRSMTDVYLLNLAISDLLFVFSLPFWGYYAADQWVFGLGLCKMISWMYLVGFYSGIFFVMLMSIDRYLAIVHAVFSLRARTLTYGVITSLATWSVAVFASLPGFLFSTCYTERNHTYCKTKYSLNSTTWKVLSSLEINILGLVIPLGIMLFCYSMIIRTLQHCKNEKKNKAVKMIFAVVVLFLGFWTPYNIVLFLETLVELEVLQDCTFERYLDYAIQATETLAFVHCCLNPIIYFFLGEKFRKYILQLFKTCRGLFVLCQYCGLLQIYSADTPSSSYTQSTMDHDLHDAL

[18] = biological target: T11, C-C chemokine receptor type 4 (Homo sapiens) (UniProt P51679); test: as §7
T11 sequence (whole entry): T10 sequence (P51679 whole entry)

Rattus norvegicus = test: Systemic level in rat at 3 mg/kg, po; assay type: ADME, organism-based; parameters: dose 3 mg/kg, route oral; details: in vivo; summary of the method: as §3
[19] = biological target: C-C chemokine receptor type 5 (Homo sapiens, UniProt P51681)
Sequence of C-C chemokine receptor type 5 (P51681 whole entry): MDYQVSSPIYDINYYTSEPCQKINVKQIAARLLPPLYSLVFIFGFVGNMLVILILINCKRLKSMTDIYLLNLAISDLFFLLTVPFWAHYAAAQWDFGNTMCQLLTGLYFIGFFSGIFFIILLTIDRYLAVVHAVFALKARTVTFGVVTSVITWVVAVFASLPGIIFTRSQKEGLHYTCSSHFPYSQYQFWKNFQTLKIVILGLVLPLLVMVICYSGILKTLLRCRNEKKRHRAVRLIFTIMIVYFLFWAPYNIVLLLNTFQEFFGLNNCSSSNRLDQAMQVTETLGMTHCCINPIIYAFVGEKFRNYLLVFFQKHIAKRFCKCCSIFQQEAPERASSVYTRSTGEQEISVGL

T1 sequence (P41597 whole entry): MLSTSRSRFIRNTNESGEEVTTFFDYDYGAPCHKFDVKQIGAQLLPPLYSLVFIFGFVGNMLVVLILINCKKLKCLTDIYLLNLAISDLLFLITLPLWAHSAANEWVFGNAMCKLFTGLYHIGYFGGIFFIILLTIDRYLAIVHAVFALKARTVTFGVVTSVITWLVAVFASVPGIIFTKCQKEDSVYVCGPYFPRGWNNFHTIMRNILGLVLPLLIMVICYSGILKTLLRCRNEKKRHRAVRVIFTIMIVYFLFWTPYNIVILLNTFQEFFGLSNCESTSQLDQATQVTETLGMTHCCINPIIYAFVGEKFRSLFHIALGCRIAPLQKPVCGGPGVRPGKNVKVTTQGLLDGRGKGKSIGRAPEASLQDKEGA
Sequence of Substance-P receptor (P25103 whole entry): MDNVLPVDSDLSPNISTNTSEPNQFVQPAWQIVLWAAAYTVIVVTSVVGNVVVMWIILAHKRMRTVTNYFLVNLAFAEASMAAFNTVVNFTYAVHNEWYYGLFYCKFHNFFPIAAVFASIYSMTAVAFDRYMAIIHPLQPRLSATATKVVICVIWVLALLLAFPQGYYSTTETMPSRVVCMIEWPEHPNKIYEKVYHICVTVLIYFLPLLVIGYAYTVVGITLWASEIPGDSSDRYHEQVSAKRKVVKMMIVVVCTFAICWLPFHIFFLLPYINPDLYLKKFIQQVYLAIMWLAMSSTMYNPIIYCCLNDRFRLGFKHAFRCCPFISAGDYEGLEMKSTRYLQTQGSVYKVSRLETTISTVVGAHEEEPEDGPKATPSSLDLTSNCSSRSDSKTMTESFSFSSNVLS
Sequence of C-C chemokine receptor type 8 (P51685 whole entry): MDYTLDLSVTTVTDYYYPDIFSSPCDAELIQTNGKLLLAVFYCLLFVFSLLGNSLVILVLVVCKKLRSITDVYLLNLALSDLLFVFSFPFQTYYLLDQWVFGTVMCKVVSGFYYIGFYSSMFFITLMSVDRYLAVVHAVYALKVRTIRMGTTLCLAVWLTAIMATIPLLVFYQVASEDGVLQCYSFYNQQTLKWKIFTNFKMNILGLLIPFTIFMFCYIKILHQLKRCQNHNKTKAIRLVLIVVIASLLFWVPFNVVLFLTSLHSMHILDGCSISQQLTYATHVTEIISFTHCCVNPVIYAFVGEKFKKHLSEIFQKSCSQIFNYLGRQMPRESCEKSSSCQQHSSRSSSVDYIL

CN(CCN1CCCCC1)c1ccc(-c2nc3cc(Cl)c(Cl)cc3[nH]2)cc1
inhibition at 10 µM (Monocyte [1]): 100%

O=C(NCc1cc(C(F)(F)F)cc(C(F)(F)F)c1)[C@@H](NCCN1CCCCC1)c1ccsc1
IC50 [2]: 39 nM | bioavailability [3]: 4.5% | Activity [4]: 10% | IC50 (Neuromedin-K receptor): > 1000 nM | Activity (Substance-P receptor): 31% | IC50 (Substance-P receptor): > 100 nM | clearance [5]: 80 mL/min/kg | half-life [6]: 108 min | concentration at 1 h [7]: > 300 ng/mL | IC50 (Monocyte [8]): 9.6 nM | Activity [9]: 20% | IC50 (Substance-K receptor): > 1000 nM | IC50 [10]: 30 nM | IC50 [11]: 50 nM | IC50 [12]: > 1000 nM | Activity [13]: -19% | Activity [14]: 15% | IC50 [14]: > 1000 nM | Activity [15]: 2% | IC50 [16]: > 1000 nM | IC50 [17]: > 2000 nM | Activity [18]: 6% | Activity (Rattus norvegicus): < 20 ng/mL | IC50 [19]: > 1000 nM
